In brackets after ≈: the same amount, converted by molar mass.
Tests used:
[1] = pharmacokinetic parameter was evaluated after oral administration of 30 mg/kg to rat; assay type: ADME, organism-based; set-up: dose 30 mg/kg, route oral; settings: in vivo
Summary of the method: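 Sprague-Dawley rats, n=3, dosed orally at 30 mg/kg. Plasma drug concentrations were followed to derive Tmax (h), Cmax (µg/mL), T1/2 (h) and AUC0-∞ (µg h/mL).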

[2] = Plasma concentration was determined after 1 hr at a dose 30 mg/kg administered orally to rat-12; assay type: ADME, organism-based; set-up: dose 30 mg/kg, route oral; settings: po
Summary of the method: (§1)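 Sprague-Dawley rats, n=2 per compound, dosed orally at 30 mg/kg. Plasma drug concentration measured 1 and 8 h after dosing.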

[3] = Plasma concentration was determined after 1 hr at a dose 30 mg/kg administered orally to rat-11; assay type: ADME, organism-based; set-up: dose 30 mg/kg, route oral; settings: po; summary of the method: as §1
[4] = Plasma concentration was determined after 8 hr at a dose 30 mg/kg administered orally to rat-12; assay type: ADME, organism-based; set-up: dose 30 mg/kg, route oral; settings: po; summary of the method: as §1
[5] = Lipophilicity was reported; assay type: physicochemical; settings: octanol/water
[6] = Plasma concentration was determined after 8 hr at a dose 30 mg/kg administered orally to rat-11; assay type: ADME, organism-based; set-up: dose 30 mg/kg, route oral; settings: po; summary of the method: as §1
[7] = Solubility in aqueous phosphate buffer (pH 7.4) at 20c was determined; assay type: physicochemical
Protein kinase C (PKC) = test: Inhibition of Protein kinase C; assay type: protein assay
Summary of the method: (§2)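 Substrate phosphorylation measured in an in vitro assay with purified enzyme; IC50 values in µmol/L.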

[8] = molecular target: Mast/stem cell growth factor receptor Kit (Homo sapiens, UniProt P10721); test: Inhibition of Mast/stem cell growth factor receptor (c-kit) autophosphorylation
Sequence of Mast/stem cell growth factor receptor Kit (P10721 whole entry): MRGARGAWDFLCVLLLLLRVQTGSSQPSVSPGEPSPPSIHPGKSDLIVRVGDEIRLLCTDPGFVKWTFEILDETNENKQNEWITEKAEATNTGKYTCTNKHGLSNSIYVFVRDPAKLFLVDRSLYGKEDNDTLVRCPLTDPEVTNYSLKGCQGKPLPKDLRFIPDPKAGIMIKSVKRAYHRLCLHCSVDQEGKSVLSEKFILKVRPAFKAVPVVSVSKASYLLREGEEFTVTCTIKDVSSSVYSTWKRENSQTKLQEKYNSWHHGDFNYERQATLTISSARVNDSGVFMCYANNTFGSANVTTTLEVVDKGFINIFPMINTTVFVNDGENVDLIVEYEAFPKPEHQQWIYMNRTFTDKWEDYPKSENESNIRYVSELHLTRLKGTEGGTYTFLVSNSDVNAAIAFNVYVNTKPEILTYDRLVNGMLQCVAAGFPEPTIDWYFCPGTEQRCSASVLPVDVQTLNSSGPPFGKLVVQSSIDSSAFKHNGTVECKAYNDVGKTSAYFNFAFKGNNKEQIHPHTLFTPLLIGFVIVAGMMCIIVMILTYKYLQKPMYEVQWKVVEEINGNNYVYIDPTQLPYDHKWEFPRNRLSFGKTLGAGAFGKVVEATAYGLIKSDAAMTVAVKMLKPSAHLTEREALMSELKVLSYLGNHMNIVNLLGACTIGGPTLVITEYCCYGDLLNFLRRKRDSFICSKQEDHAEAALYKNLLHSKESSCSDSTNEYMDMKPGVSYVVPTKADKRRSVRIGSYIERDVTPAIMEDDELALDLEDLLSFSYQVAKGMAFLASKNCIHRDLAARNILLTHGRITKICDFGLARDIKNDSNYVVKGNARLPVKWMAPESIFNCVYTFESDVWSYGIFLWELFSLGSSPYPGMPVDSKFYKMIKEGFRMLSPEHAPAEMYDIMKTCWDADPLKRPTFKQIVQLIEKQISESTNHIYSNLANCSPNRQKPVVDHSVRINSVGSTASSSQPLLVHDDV

MAP kinase p38 = MAP kinase p38 (Homo sapiens, UniProt O15264+Q15759+Q16539+P53778); test: Inhibition of Mitogen-activated protein kinase p38; assay type: protein assay; summary of the method: as §2
[9] = molecular target: Proto-oncogene tyrosine-protein kinase Src (Homo sapiens, UniProt P12931); test: Inhibition of Src protein tyrosine kinase; summary of the method: as §2
Sequence of Proto-oncogene tyrosine-protein kinase Src (P12931 2-536 limits assumed): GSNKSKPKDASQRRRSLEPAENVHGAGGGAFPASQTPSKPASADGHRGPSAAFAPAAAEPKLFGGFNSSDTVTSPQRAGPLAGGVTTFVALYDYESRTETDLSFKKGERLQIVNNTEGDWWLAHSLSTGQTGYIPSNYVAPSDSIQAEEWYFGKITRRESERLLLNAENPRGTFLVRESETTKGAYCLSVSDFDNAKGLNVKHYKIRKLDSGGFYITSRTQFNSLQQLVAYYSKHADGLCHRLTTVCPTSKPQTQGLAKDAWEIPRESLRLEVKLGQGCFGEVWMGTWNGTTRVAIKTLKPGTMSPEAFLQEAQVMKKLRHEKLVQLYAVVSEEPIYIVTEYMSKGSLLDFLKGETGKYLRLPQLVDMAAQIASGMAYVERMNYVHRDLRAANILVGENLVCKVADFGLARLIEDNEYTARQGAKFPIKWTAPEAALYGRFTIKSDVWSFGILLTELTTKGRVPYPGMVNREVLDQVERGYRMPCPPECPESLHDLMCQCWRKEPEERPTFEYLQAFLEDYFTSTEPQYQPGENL

[10] = molecular target: Mitogen-activated protein kinase; ERK1/ERK2 (Homo sapiens, UniProt P27361+P28482); test: Inhibition of Extracellular signal-regulated kinase (Erk); assay type: protein assay; summary of the method: as §2
[11] = Plasma concentration was determined after 8 hr at a dose 30 mg/kg administered orally to rat-4; assay type: ADME, organism-based; set-up: dose 30 mg/kg, route oral; settings: po; summary of the method: as §1
[12] = molecular target: Platelet-derived growth factor receptor alpha (Homo sapiens, UniProt P16234); test: Inhibition of PDGF receptor alpha autophosphorylation
[13] = molecular target: Mitogen-activated protein kinase 8 (Homo sapiens, UniProt P45983); test: Inhibition of c-Jun N-terminal kinase (Jnk); summary of the method: as §2
Sequence of Mitogen-activated protein kinase 8 (P45983 whole entry): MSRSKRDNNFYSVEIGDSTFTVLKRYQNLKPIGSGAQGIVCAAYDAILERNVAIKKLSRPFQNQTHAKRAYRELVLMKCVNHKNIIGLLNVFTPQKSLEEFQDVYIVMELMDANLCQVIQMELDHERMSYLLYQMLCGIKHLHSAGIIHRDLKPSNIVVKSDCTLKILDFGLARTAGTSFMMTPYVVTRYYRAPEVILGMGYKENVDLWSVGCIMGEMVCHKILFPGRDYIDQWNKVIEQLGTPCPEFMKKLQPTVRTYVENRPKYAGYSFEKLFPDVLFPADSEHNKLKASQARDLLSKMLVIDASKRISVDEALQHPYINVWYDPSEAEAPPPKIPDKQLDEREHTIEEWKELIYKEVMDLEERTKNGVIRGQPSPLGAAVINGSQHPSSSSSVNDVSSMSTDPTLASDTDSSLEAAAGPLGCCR

[14] = Plasma concentration was determined after 8 hr at a dose 30 mg/kg administered orally to rat-3; assay type: ADME, organism-based; set-up: dose 30 mg/kg, route oral; settings: po; summary of the method: as §1
[15] = molecular target: cAMP-dependent protein kinase (PKA) (Homo sapiens, UniProt P22694+P17612+P22612); test: Inhibition of Protein kinase A (PKA); assay type: protein assay; summary of the method: as §2
[16] = molecular target: Fibroblast growth factor receptor (Homo sapiens, UniProt P22607+P11362+P22455+P21802); test: Inhibition of Fibroblast growth factor receptor autophosphorylation; assay type: protein assay
[17] = molecular target: Dual specificity mitogen-activated protein kinase kinase 1 (Homo sapiens, UniProt Q02750); test: Inhibition of Mitogen activated protein kinase kinase 1; summary of the method: as §2
Sequence of Dual specificity mitogen-activated protein kinase kinase 1 (Q02750 whole entry): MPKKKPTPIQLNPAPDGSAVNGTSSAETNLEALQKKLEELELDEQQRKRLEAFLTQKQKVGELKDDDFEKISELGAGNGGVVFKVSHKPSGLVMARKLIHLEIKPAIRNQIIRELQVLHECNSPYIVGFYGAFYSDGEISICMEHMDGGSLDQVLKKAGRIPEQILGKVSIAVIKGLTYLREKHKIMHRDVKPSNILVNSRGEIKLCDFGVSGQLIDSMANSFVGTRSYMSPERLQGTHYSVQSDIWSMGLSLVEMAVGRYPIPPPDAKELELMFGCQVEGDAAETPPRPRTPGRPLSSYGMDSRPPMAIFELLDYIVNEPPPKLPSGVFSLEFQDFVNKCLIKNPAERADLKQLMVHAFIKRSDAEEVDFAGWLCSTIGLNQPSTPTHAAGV

[18] = molecular target: Macrophage colony-stimulating factor 1 receptor (Homo sapiens, UniProt P07333); test: Inhibition of Colony stimulating factor 1 receptor (CSF-1R) autophosphorylation
Sequence of Macrophage colony-stimulating factor 1 receptor (P07333 whole entry): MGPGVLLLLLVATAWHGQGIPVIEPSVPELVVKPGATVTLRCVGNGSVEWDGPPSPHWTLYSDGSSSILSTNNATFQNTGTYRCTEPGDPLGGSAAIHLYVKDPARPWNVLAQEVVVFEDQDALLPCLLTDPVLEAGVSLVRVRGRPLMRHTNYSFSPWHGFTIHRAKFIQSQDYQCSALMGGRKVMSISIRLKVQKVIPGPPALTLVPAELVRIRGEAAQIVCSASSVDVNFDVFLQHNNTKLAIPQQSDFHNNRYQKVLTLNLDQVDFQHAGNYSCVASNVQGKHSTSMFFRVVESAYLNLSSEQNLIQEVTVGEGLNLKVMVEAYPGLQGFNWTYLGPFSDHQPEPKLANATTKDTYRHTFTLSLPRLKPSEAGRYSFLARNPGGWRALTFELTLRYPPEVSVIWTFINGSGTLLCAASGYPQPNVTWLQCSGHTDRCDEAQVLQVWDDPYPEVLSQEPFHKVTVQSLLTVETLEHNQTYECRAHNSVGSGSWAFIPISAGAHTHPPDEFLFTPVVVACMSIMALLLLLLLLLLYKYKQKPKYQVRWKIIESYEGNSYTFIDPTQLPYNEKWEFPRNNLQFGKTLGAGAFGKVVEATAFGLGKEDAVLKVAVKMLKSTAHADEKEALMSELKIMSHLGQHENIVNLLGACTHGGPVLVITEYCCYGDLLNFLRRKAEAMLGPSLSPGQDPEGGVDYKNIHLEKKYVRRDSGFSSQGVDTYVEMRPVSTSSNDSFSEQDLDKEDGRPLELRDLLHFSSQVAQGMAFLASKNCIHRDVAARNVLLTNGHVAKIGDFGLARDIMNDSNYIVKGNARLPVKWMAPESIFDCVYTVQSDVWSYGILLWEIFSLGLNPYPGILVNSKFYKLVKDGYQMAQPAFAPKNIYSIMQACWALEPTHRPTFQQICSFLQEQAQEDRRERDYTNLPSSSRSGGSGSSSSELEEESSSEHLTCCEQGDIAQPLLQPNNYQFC

[19] = molecular target: T1, Dual specificity mitogen-activated protein kinase kinase 3 (Homo sapiens, UniProt P46734); test: Inhibition of Mitogen activated protein kinase kinase 3; summary of the method: as §2
T1 sequence (P46734 whole entry): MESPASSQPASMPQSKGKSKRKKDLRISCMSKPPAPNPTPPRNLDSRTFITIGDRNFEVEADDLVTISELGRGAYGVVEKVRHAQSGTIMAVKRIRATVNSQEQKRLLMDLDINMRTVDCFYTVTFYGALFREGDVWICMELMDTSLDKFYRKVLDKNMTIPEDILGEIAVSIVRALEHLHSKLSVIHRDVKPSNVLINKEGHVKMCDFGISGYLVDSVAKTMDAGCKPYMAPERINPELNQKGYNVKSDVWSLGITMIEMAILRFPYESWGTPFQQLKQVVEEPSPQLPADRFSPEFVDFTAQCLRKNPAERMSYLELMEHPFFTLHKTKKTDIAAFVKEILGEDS

[20] = Plasma concentration was determined after 1 hr at a dose 30 mg/kg administered orally to rat-4; assay type: ADME, organism-based; set-up: dose 30 mg/kg, route oral; settings: po; summary of the method: as §1
[21] = molecular target: T2, Receptor-type tyrosine-protein kinase FLT3 (Homo sapiens, UniProt P36888); test: Inhibition of Flt3 autophosphorylation
T2 sequence (P36888 whole entry): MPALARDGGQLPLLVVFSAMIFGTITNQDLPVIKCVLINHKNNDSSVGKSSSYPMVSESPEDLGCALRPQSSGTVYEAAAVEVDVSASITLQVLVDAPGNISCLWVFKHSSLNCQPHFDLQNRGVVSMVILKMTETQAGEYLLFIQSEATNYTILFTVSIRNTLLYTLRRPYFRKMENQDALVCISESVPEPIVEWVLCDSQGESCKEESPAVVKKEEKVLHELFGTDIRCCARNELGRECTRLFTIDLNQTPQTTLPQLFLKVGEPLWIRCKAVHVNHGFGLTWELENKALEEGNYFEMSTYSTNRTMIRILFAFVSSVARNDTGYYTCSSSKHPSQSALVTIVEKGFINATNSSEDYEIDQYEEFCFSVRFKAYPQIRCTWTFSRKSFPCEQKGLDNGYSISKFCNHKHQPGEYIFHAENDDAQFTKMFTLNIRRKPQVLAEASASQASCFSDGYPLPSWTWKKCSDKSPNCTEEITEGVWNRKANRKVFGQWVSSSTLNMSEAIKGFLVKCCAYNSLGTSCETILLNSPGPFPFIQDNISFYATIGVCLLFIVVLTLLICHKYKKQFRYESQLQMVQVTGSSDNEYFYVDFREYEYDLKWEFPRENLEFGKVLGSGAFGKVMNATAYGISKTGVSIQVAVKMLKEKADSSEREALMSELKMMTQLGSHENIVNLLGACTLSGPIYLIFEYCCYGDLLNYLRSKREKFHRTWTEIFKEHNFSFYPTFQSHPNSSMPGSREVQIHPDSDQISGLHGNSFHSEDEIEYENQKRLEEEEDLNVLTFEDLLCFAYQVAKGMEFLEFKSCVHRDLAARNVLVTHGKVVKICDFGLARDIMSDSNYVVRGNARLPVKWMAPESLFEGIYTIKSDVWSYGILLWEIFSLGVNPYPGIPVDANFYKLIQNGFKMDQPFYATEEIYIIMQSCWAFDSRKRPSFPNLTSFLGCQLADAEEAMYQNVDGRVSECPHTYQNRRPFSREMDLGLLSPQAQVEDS

[22] = Plasma concentration was determined after 1 hr at a dose 30 mg/kg administered orally to rat-3; assay type: ADME, organism-based; set-up: dose 30 mg/kg, route oral; settings: po; summary of the method: as §1
[23] = molecular target: T3, Dual specificity mitogen-activated protein kinase kinase 6 (Homo sapiens, UniProt P52564); test: Inhibition of Mitogen activated protein kinase kinase 6; summary of the method: as §2
T3 sequence (P52564 whole entry): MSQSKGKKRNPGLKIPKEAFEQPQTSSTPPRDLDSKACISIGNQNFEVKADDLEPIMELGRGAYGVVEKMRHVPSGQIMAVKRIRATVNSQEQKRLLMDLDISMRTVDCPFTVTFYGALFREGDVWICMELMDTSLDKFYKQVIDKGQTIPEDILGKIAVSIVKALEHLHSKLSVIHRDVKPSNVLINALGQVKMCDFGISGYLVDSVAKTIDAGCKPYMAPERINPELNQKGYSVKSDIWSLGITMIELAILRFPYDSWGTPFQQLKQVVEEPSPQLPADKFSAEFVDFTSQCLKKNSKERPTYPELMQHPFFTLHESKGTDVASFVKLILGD

[24] = Plasma concentration was determined after 8 hr at a dose 30 mg/kg administered orally to rat-5; assay type: ADME, organism-based; set-up: dose 30 mg/kg, route oral; settings: po; summary of the method: as §1
[25] = Plasma concentration was determined after 1 hr at a dose 30 mg/kg administered orally to rat-6; assay type: ADME, organism-based; set-up: dose 30 mg/kg, route oral; settings: po; summary of the method: as §1
[26] = Plasma concentration was determined after 1 hr at a dose 30 mg/kg administered orally to rat-5; assay type: ADME, organism-based; set-up: dose 30 mg/kg, route oral; settings: po; summary of the method: as §1
[27] = Plasma concentration was determined after 8 hr at a dose 30 mg/kg administered orally to rat-6; assay type: ADME, organism-based; set-up: dose 30 mg/kg, route oral; settings: po; summary of the method: as §1
[28] = molecular target: Platelet-derived growth factor receptor (Homo sapiens, UniProt P09619+P16234); test: Concentration required for 50% inhibition against autophosphorylation of Platelet-derived growth factor receptor beta in intact cells using a two site ELISA; assay type: cell-based
[29] = Plasma concentration was determined after 1 hr at a dose 30 mg/kg administered orally to rat-9; assay type: ADME, organism-based; set-up: dose 30 mg/kg, route oral; settings: po; summary of the method: as §1
[30] = molecular target: Vascular endothelial growth factor receptor 2 (Homo sapiens, UniProt P35968); test: Inhibition of Vascular endothelial growth factor receptor 2 (VEGFR-2) autophosphorylation
Sequence of Vascular endothelial growth factor receptor 2 (P35968 whole entry): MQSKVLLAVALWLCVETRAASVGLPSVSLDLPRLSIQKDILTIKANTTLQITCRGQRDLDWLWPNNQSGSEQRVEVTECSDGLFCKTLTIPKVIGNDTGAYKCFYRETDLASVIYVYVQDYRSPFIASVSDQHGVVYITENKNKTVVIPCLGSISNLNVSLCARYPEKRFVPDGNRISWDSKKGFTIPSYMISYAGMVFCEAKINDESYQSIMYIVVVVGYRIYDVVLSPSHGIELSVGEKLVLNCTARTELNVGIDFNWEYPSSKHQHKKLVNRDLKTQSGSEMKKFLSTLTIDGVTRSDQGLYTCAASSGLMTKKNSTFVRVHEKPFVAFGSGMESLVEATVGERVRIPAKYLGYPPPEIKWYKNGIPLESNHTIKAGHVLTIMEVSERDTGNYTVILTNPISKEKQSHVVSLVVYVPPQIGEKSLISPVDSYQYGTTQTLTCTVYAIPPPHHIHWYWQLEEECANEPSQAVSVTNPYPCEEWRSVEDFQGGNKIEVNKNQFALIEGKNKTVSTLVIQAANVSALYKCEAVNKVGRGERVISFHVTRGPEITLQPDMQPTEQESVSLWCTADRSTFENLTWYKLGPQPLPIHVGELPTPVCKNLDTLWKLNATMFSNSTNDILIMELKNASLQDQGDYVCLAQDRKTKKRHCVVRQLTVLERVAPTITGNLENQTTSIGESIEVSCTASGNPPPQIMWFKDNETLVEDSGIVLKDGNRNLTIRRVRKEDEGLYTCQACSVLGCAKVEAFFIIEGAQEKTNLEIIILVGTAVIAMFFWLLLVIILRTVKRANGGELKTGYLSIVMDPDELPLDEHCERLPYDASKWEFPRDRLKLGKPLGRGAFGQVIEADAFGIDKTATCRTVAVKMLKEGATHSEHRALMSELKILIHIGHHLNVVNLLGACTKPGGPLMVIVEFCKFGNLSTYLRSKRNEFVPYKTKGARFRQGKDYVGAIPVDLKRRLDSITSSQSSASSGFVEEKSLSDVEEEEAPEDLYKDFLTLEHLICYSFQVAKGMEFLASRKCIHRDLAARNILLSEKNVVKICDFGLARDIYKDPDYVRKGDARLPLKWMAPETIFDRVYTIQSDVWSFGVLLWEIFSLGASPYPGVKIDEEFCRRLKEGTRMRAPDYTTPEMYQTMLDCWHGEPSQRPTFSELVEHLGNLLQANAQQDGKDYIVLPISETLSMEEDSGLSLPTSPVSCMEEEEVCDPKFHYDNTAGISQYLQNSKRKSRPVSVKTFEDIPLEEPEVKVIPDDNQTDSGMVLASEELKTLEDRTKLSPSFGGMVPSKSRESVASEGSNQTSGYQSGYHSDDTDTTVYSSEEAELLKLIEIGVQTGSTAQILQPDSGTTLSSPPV

[31] = Plasma concentration was determined after 1 hr at a dose 30 mg/kg administered orally to rat-10; assay type: ADME, organism-based; set-up: dose 30 mg/kg, route oral; settings: po; summary of the method: as §1
[32] = molecular target: Tyrosine-protein kinase ABL (Homo sapiens, UniProt P00519+P42684); test: Inhibition of Abl tyrosine kinase; assay type: protein assay; summary of the method: as §2
[33] = Plasma concentration was determined after 8 hr at a dose 30 mg/kg administered orally to rat-9; assay type: ADME, organism-based; set-up: dose 30 mg/kg, route oral; settings: po; summary of the method: as §1
[34] = Plasma concentration was determined after 8 hr at a dose 30 mg/kg administered orally to rat-10; assay type: ADME, organism-based; set-up: dose 30 mg/kg, route oral; settings: po; summary of the method: as §1

SMILES | AUC [1] [µg·h/mL] | Cmax [1] [ng/mL] | Tmax [1] [h] | half-life [1] [h] | IC50 (Protein kinase C (PKC)) [uM l-1] | IC50 [8] [µM] | IC50 (MAP kinase p38) [uM l-1] | IC50 [9] [µM] | IC50 [10] [uM l-1] | IC50 [13] [µM] | IC50 [15] [uM l-1] | IC50 [16] [uM l-1] | IC50 [17] [µM] | IC50 [18] [µM] | IC50 [21] [µM] | IC50 [23] [µM] | further results
COc1cc2ncnc(N3CCN(C(=O)Nc4ccsc4)CC3)c2cc1OC | 145 | 15900 | 3.33 | 4.25 |  |  |  |  |  |  |  |  |  |  |  |  | concentration at 1 h [2]: 7700 ng/mL; concentration at 1 h [3]: 12400 ng/mL; concentration at 8 h [4]: 700 ng/mL; logD [5]: 2.72; concentration at 8 h [6]: 3700 ng/mL; solubility [7]: 2 µg/mL (≈ 5.01 µM)
COc1cc2ncnc(N3CCN(/C(S)=N\Cc4ccccc4)CC3)c2cc1OC |  |  |  |  | > 30 | > 30 | > 30 | > 30 | > 30 | > 30 | > 30 | > 200 | > 30 | > 30 | > 30 | > 30 | concentration at 8 h [11]: 900 ng/mL; IC50 [12]: 0.24 µM; concentration at 8 h [14]: 1600 ng/mL; IC50 [19]: > 30 µM; concentration at 1 h [20]: 8100 ng/mL; concentration at 1 h [22]: 5400 ng/mL
COc1cc2ncnc(N3CCN(C(=S)NCc4ccc(Cl)cc4)CC3)c2cc1OC |  |  |  |  |  |  |  |  |  |  |  |  |  |  |  |  | concentration at 8 h [24]: 1300 ng/mL; concentration at 1 h [25]: < 100 ng/mL; concentration at 1 h [26]: 2400 ng/mL; concentration at 8 h [27]: < 100 ng/mL; IC50 [28]: 0.07 µM
COc1cc2ncnc(N3CCN(/C(S)=N\Cc4ccc5c(c4)OCO5)CC3)c2cc1OC | 89.9 | 14500 | 3.33 | 3.92 | > 30 |  | > 30 | > 30 | > 30 | > 30 | > 30 | 160 | > 30 | > 30 | 14.9 | > 30 | concentration at 1 h [29]: 5100 ng/mL; IC50 [30]: 17.3 µM; concentration at 1 h [31]: 5900 ng/mL; IC50 [32]: > 30 uM l-1; concentration at 8 h [33]: 2400 ng/mL; concentration at 8 h [34]: 3600 ng/mL
COc1cc2ncnc(N3CCN(C(=O)Nc4ccsc4)CC3)c2cc1OC.Cl |  |  |  |  | > 30 | 0.8 |  |  |  |  | > 30 | > 30 |  |  | 7.02 |  | 

— ChEMBL document CHEMBL1136005 (J Med Chem, 2002)
